Results taken from ChEMBL document CHEMBL4342502, “Synthesis and Antichlamydial Activity of Molecules Based on Dysregulators of Cylindrical Proteases” (J Med Chem, 2020).
Calls of active or inactive are those of the source. The calls are words filed in the database; no cut-off is given here.

Tests used:
Candida albicans = experiment: Antifungal activity against Candida albicans ATCC 90028 assessed as fungal growth inhibition at 32 ug/ml measured after 16 hrs by broth microdilution method; assay type: functional, organism-based
[1] = Toxicity in Drosophila melanogaster assessed as survival rate at 0.25 to 1 mM; conditions: 1000 µM
Procedure, shortened: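 Drosophila SMART assay using third-instar larvae (72 ± 4 h) from ST and HB crosses. Larvae exposed in hydrated instant mashed-potato medium at 0.25, 0.5 and 1.0 mM final. Vehicle control: water with 1% Tween-80 and 3% ethanol. Survival of treated groups compared statistically with the vehicle control.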

Pseudomonas aeruginosa = experiment: Antibacterial activity against Pseudomonas aeruginosa ATCC 27853 assessed as bacterial growth inhibition at 32 ug/ml measured after 16 hrs by broth microdilution method; assay type: functional, organism-based
[2] = Stability of compound in human liver microsomes at 1 ug/ml measured up to 60 mins in absence of NADPH by LC-MS/MS analysis; assay type: ADME, Microsome; conditions: 1 h
Procedure, shortened: (§1)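 Human liver microsomes (1.0 mg/mL protein) in 100 mM phosphate pH 7.4 with 10 mM MgCl2 and 2 mM NADPH, preincubated 10 min at 37 °C. Reaction started with compound at 1 μg/mL. Sampled at 0, 5, 15, 20, 30, 45 and 60 min and quenched in methanol with internal standard. Controls: no NADPH (negative), testosterone (positive). Analysed by LC-MS/MS, triplicate.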

[3] = Mutagenicity in Drosophila melanogaster somatic cells assessed as frequency of clone formation in ST crosses at 0.25 to 1 mM by SMART assay; assay type: ADME; conditions: 1000 µM
Procedure, shortened: (§2)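 Drosophila SMART wing-spot assay, ST and HB crosses. Third-instar larvae (72 ± 4 h) placed on hydrated instant mashed potato medium containing compound at 0.25, 0.5 or 1.0 mM final. Negative control: water with 1% Tween-80 and 3% ethanol. Statistics by Frei and Würgler two-sided U test, P≤0.05.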

HeLa 229 = experiment: Cytotoxicity against human HeLa 229 cells assessed as cell viability at 50 ug/ml after 24 hrs by CCK-8 assay relative to control; assay type: cell-based; conditions: hela 229, 24 h
Procedure, shortened: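 HeLa 229 cells kept in DMEM with 10% FBS and 1% penicillin/streptomycin at 37 °C, 5% CO2. Seeded at 5000 cells/well and dosed next day at 50 μg/mL in triplicate for 24 h, against DMSO-matched controls. CCK-8 reagent added for 2 h, then corrected absorbance read at 450 nm.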

Cryptococcus neoformans = experiment: Antifungal activity against Cryptococcus neoformans var. grubii H99 ATCC […] as fungal growth inhibition at 32 ug/ml measured after 16 hrs by broth microdilution method; assay type: functional, organism-based; conditions: var. grubii H99 ATCC 208821
HaCaT = experiment: Cytotoxicity against immortal human HaCaT cells assessed as reduction in cell viability at 50 ug/ml after 24 hrs by CCK-8 assay; assay type: cell-based
Procedure, shortened: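 HeLa 229 and HaCaT cells in DMEM with 10% FBS and 1% penicillin/streptomycin, 37 °C, 5% CO2, seeded at 5000 cells/well. Next day treated with 50 μg/mL in triplicate, with matching DMSO controls. After 24 h, CCK-8 added for 2 h; corrected absorbance read at 450 nm.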

Staphylococcus aureus [4] = experiment: Antibacterial activity against methicillin-resistant Staphylococcus aureus ATCC 43300 assessed as bacterial growth inhibition at 32 ug/ml measured after 16 hrs by broth microdilution method; assay type: functional, organism-based
Chlamydia trachomatis [5] = experiment: Anti-chlamydial activity against Chlamydia trachomatis Serovar LGV-L2 infected in Hep2 cells assessed as reduction in chlamydial infectivity by measuring decrease in inclusion forming units at 50 ug/ml treated at 8 hrs post-infection and 24 hrs later re-infecting fresh Hep2 cells monolayer with infected cells and measured at 24 hrs post re-infection by immunofluorescence staining based microscopy analysis; assay type: functional, organism-based
Procedure, shortened: (§3)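 HEp-2 cells in DMEM with 10% FBS, infected with C. trachomatis L2 at MOI 1. Compounds added 8 hpi in triplicate; DMSO stocks at 50 mg/mL. At 24 hpi lysates collected in sucrose storage medium, frozen at −80 °C, and used to infect fresh HEp-2 monolayers in 10-fold dilutions. After 24 h, stained with goat anti-MOMP and Alexa488 secondary. Inclusions counted in 15 fields at 20x; IFU = mean count per field corrected for dilution.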

[6] = Intrinsic clearance in human liver microsomes at 1 ug/ml measured per mg protein up to 60 mins by LC-MS/MS analysis; assay type: ADME, Microsome; conditions: microsomes, 1 h; procedure, shortened: as §1
[7] = Drug metabolism in human liver microsomes assessed as amount of drug modified at 1 ug/ml […] in presence of NADPH by LC-MS/MS analysis; assay type: ADME, Microsome; conditions: read-out: Drug metabolism
[8] = Stability of the compound in simulated gastric fluid at 50 uM and pH 1.2 at 37 degree C measured up to 120 mins by HPLC-ESI/MS analysis; conditions: simulated gi fluid, pH 1.2, 2 h
[9] = Stability of compound in mouse pre-heated plasma at 50 uM incubated up to 120 mins by HPLC-ESI/MS analysis; assay type: ADME, cell-free; conditions: 2 h
Procedure, shortened: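 Compounds from 2.5 mM DMSO stocks incubated at 50 μM final in mouse plasma diluted to 80% with PBS, preheated, 37 °C, shaking. Sampled at 0, 15, 30, 60, 90 and 120 min and quenched with cold acetonitrile. Centrifuged; supernatant analysed by HPLC-ESI-MS. Peak area reported relative to time zero. Enalapril positive control; triplicate.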

[10] = Mutagenicity in Drosophila melanogaster somatic cells assessed as frequency of clone formation in HB crosses at 0.25 to 1 mM by SMART assay; assay type: ADME; conditions: 1000 µM; procedure, shortened: as §2
Escherichia coli [11] = experiment: Antibacterial activity against Escherichia coli ATCC 25922 assessed as bacterial growth inhibition at 32 ug/ml measured after 16 hrs by broth microdilution method; assay type: functional, organism-based
Acinetobacter baumannii = experiment: Antibacterial activity against Acinetobacter baumannii ATCC 19606 assessed as bacterial growth inhibition at 32 ug/ml measured after 16 hrs by broth microdilution method; assay type: functional, organism-based; conditions: ATCC 19606 = CIP 70.34 = JCM 6841
[12] = Hepatic intrinsic clearance in human liver microsomes at 1 ug/ml measured per kg body weight up to 60 mins by LC-MS/MS analysis; assay type: ADME, Microsome; conditions: 1 h
[13] = Half life in human liver microsomes at 1 ug/ml measured up to 60 mins by LC-MS/MS analysis; assay type: ADME, Microsome; conditions: microsomes, 1 h; procedure, shortened: as §1
Staphylococcus aureus [14] = experiment: Antibacterial activity against Staphylococcus aureus JE2 assessed as bacterial growth inhibition at 32 ug/ml measured after 16 hrs by broth microdilution method; assay type: functional, organism-based
Procedure, shortened: (§4)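 Broth microdilution in Mueller Hinton broth, triplicate. Direct colony suspension at 1.5 x 10^8 CFU/mL diluted to ~10^5 CFU/mL. Serial dilutions made from DMSO stocks at 1 mg/mL; vancomycin positive control, blank medium negative control. Incubated 16 h at optimum temperature. MIC is the lowest concentration without visible growth at 600 nm; mean of triplicate determinations.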

Klebsiella pneumoniae = experiment: Antibacterial activity against Klebsiella pneumoniae ATCC 700603 assessed as bacterial growth inhibition at 32 ug/ml measured after 16 hrs by broth microdilution method; assay type: functional, organism-based
Chlamydia trachomatis [15] = experiment: Anti-chlamydial activity against Chlamydia trachomatis Serovar LGV-L2 infected in Hep2 cells assessed as inhibition of chlamydial inclusion at 50 ug/ml treated at 8 hrs post infection and measured at 24 hrs post-infection by immunofluorescence assay; assay type: functional, organism-based
Procedure, shortened: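 HEp-2 cells infected with C. trachomatis serovar L2. Compounds at 50 μg/mL added 8 hpi; inclusion number and size assessed by immunofluorescence at 24 hpi against untreated cells. Cell morphology and viability checked by phase-contrast microscopy.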

Escherichia coli [16] = experiment: Antibacterial activity against Escherichia coli K12 assessed as bacterial growth inhibition at 32 ug/ml measured after 16 hrs by broth microdilution method; assay type: functional, organism-based; conditions: K-12; procedure, shortened: as §4
Chlamydia trachomatis [17] = experiment: (§5) Anti-Chlamydial activity against Chlamydia trachomatis Serovar LGV-L2 infected in Hep2 cells assessed as reduction in size and number of chlamydial inclusion at 4 ug/ml treated at 8 hrs post-infection and 24 hrs later re-infecting fresh Hep2 cells monolayer with infected cells and measured at 24 hrs post re-infection by immunofluorescence staining based microscopy analysis; assay type: functional, organism-based; procedure, shortened: as §3
Chlamydia trachomatis [18] = experiment: as §5, with “at 1” for “at 4”; assay type: functional, organism-based; procedure, shortened: as §3
Chlamydia trachomatis [19] = experiment: (§6) Activation of recombinant Chlamydia trachomatis Serovar LGV-L2 C-terminal 6xhis-tagged ClpP2 expressed in Escherichia coli assessed as induction of casein degradation at 0.1 to 1 uM using FITC-labelled casein as substrate pretreated with enzyme for 30 mins followed by substrate addition and measured every 3 mins for 3 hrs in absence of AAA+ chaperone by fluorescence based tecan-plate reader assay
Procedure, shortened: (§7)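 Recombinant C-terminal His6-tagged ClpP, expressed in a clpAPX-null E. coli strain and purified (mammalian ClpP without mitochondrial signal, codon-optimized). ClpP at 1 or 0.1 μM (E. coli), 1 μM (human, mouse) or 6 μM (chlamydial ClpP1 and ClpP2) preincubated with compound or DMSO, 30 min, 32 °C, in HEPES pH 7.6/KCl/MgCl2/DTT/glycerol buffer. 20 μM FITC-casein then added. Fluorescence (ex 490/em 525 nm) read every 3 min for 3 h. At least three runs on at least two protein preparations.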

Chlamydia trachomatis [20] = experiment: as §6, with “ClpP1/ClpP2 dimer” for “ClpP2”; procedure, shortened: as §7
[21] = biological target: ATP-dependent Clp protease proteolytic subunit (Escherichia coli (strain K12)) (UniProt P0A6G7); experiment: as §6, with “recombinant” for “recombinant Chlamydia trachomatis Serovar LGV-L2 C-terminal 6xhis-tagged ClpP2 expressed in”, “coli ClpP” for “coli”; procedure, shortened: as §7
Chlamydia trachomatis [22] = experiment: as §6, with “ClpP1” for “ClpP2”, “absence” for “absence of AAA+”; procedure, shortened: as §7
[23] = as §6, with “human” for “Chlamydia trachomatis Serovar LGV-L2”, “6xHis-tagged ClpP” for “6xhis-tagged ClpP2”; procedure, shortened: as §7
[24] = as §6, with “mouse” for “Chlamydia trachomatis Serovar LGV-L2”, “6xHis-tagged ClpP” for “6xhis-tagged ClpP2”; procedure, shortened: as §7

ATP-dependent Clp protease proteolytic subunit (Escherichia coli (strain K12)), sequence (P0A6G7 whole entry): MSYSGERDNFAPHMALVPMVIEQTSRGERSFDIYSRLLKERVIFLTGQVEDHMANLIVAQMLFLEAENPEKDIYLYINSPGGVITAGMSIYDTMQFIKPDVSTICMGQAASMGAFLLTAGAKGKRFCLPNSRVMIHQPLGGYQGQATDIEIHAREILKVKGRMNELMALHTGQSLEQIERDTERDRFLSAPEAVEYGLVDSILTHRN

Structure (SMILES)	inhibition (Candida albicans)	Activity [1]	inhibition (Pseudomonas aeruginosa)	Activity [3]	Activity (HeLa 229) [%]	inhibition (Cryptococcus neoformans)	inhibition (Staphylococcus aureus [4])	Activity [10]	inhibition (Escherichia coli [11])	inhibition (Acinetobacter baumannii)	inhibition (Staphylococcus aureus [14])	inhibition (Klebsiella pneumoniae)	inhibition (Chlamydia trachomatis [15])	inhibition (Escherichia coli [16])	other results
CC(C)(C(=O)NCCOc1ccccc1)S(=O)(=O)c1ccc(C(F)(F)F)cc1	inactive	Non-Toxic	inactive	Non-Toxic	< 65	inactive	inactive	Non-Toxic	inactive	inactive	inactive	inactive	Active	inactive	Stability [2]: Stable; Activity (HaCaT): Non-Toxic; inhibition (Chlamydia trachomatis [5]): Active; microsomal intrinsic clearance [6]: 233.77 µL/min; metabolised at 10 min, 1 ug/ml [7]: 90%; Stability [8]: Stable; Stability [9]: Stable; CLH [12]: 1840 mL/min/kg; t1/2 [13]: 2.98 min
CC[C@H]1OC(=O)[C@H](C)[C@@H](O[C@H]2C[C@@](C)(OC)[C@@H](O)[C@H](C)O2)[C@H](C)[C@@H](O[C@@H]2O[C@H](C)C[C@H](N(C)C)[C@H]2O)[C@](C)(O)C[C@@H](C)CN(C)[C@H](C)[C@@H](O)[C@]1(C)O															inhibition (Chlamydia trachomatis [17]): Active
CC(C)(C(=O)NCCSc1ccc(Cl)cc1)S(=O)(=O)c1ccc(C(F)(F)F)cn1	inactive	Non-Toxic	inactive	Non-Toxic	< 65	inactive	inactive	Non-Toxic	inactive	inactive	inactive	inactive	inactive	inactive	
C[C@H]1c2cccc(O)c2C(=O)C2=C(O)[C@]3(O)C(=O)C(C(N)=O)=C(O)[C@@H](N(C)C)[C@@H]3[C@@H](O)[C@@H]21															inhibition (Chlamydia trachomatis [18]): Active
CC(C)(C(=O)NCCCc1ccccc1)S(=O)(=O)c1ccccc1	inactive		inactive			inactive	inactive		inactive	inactive	inactive	inactive	inactive	inactive	Activity (Chlamydia trachomatis [19]): Active; Activity (Chlamydia trachomatis [20]): Active; Activity [21]: inactive; Activity (Chlamydia trachomatis [22]): Active; Activity [23]: Not Active; Activity [24]: Not Active
